Test results published in ChEMBL document CHEMBL1921672, “Design, synthesis, and qualitative structure-activity evaluations of novel β-secretase inhibitors as potential Alzheimer's drug leads” (J Med Chem, 2011).

Legend:
[1] = Selectivity ratio of IC50 for BACE2 to IC50 for BACE1
Beta-secretase 1 [2] = biological target: T1, Beta-secretase 1 (Homo sapiens, UniProt P56817); assay: Inhibition of BACE1 in human H4 cells expressing APP Swedish K595N and M596L double mutant assessed as inhibition of amyloid beta (1 to 40) production after 24 hrs by whole cell assay; type: cell-based; conditions: pooled result: one value given for 2 cell lines, strains, targets or settings
T1 sequence (P56817 whole entry): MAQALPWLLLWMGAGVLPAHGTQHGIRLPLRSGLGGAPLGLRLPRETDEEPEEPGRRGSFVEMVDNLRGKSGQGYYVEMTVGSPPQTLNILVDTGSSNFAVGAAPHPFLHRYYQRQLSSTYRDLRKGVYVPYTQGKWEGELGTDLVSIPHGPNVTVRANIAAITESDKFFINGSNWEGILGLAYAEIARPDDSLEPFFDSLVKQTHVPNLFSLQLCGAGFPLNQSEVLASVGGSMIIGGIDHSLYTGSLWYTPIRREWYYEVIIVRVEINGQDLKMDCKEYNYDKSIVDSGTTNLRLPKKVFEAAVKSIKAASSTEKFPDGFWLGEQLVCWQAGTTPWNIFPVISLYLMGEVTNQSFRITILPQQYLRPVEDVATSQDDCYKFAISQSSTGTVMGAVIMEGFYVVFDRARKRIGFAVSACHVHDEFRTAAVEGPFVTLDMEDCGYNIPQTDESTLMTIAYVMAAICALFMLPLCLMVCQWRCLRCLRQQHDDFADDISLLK
In short: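 H4 neuroglioma cells carrying human APP K595N/M596L, seeded at 2 × 10⁵ cells/well and grown 24 h, then given increasing compound concentrations overnight (1% DMSO negative control). Medium Aβ40 or Aβ42 measured by sandwich immunoassay: biotinylated 4G8 plus C-terminal-specific rabbit antibodies, electrochemiluminescence read-out. Viability checked by MTT (0.5 mg/mL, 3 h, 570 nm). EC50 as mean of ≥3 experiments ± SD.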

Beta-secretase 2 [3] = biological target: T2, Beta-secretase 2 (Homo sapiens, UniProt Q9Y5Z0); assay: Inhibition of BACE2 expressing APP Swedish mutant using rhodamine-labeled EVNLDAEFK-quencher as substrate after 60 mins by Michaelis-Menten equation
T2 sequence (Q9Y5Z0 63-518 limits assumed, stated change not applied): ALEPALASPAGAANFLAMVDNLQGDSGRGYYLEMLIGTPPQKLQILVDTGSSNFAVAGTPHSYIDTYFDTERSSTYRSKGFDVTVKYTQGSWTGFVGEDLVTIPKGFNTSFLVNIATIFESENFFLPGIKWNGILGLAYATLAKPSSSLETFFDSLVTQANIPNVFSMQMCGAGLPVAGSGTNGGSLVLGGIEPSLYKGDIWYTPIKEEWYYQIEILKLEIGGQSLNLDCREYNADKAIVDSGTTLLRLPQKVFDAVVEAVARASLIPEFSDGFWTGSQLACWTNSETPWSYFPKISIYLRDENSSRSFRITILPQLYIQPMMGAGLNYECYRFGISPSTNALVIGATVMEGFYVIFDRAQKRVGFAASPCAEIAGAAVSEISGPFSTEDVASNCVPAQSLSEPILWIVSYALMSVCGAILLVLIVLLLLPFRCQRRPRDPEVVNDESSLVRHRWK
In short: (§1)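 Same FRET set-up (750 nM peptide substrate, KM 20 μM, 1 U/mL enzyme, pH 4.5 acetate, 60 min, 25 °C). Apparent KI derived from steady-state rates with and without inhibitor (vI, v0), then converted to absolute KI by correcting for substrate concentration and KM.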

Beta-secretase 1 [4] = biological target: T1, Beta-secretase 1; assay: Inhibition of BACE1 expressing APP Swedish mutant using rhodamine-labeled EVNLDAEFK-quencher as substrate after 60 mins by Michaelis-Menten equation; in short: as §1
Beta-secretase 1 [5] = biological target: T1, Beta-secretase 1; assay: Inhibition of BACE1 expressing APP Swedish mutant using rhodamine-labeled EVNLDAEFK-quencher as substrate after 60 mins by FRET analysis
Beta-secretase 2 [6] = biological target: T2, Beta-secretase 2; assay: Inhibition of BACE2 expressing APP Swedish mutant using rhodamine-labeled EVNLDAEFK-quencher as substrate after 60 mins by FRET analysis
[7] = Aqueous solubility of the compound; type: physicochemical; conditions: water
In short: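 Solubility estimated by HPLC. Salt sonicated 48 h in water, filtered through 0.45 μm, injected after a five-point calibration (1.44–18.0 mg/mL standards in acetonitrile/methanol 50:50 v/v; least-squares linear fit; triplicate injections). Reversed-phase C18 column, UV detection at 280 nm. Solubility taken where recovery began to fall with rising concentration.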

| Ratio IC50 [1] | EC50 (Beta-secretase 1 [2]) [nM] | Ki (Beta-secretase 2 [3]) [nM] | Ki (Beta-secretase 1 [4]) [nM] | IC50 (Beta-secretase 1 [5]) [nM] | IC50 (Beta-secretase 2 [6]) [nM] | solubility [7] [µg/mL] | SMILES |
| --- | --- | --- | --- | --- | --- | --- | --- |
| 204 |  |  |  |  |  |  | Fc1ccc2nc(-c3cccc(-c4cn5ccc(F)cc5n4)c3)[nH]c2c1 [listing 1 of 2 here] |
| 30 |  |  |  |  |  |  | COc1cccc(-c2cnc(-c3cc(C(=O)N[C@@H](C)c4ccccc4)cc(N(C)S(C)(=O)=O)c3)[nH]2)c1 |
|  | 930 | 4110 | 301 | 312 | 4230 |  | CC(C)(C)Nc1c(-c2cccc(-c3nc4ccc(F)cc4[nH]3)c2)nc2ccccn12 |
| 1.3 | 2410 | 2810 | 2160 | 2240 | 2900 |  | COc1ccc2nc(-c3ccc(-c4nc5ccccn5c4NC(C)(C)C)cc3)[nH]c2c1 |
|  | 1550 | 3780 | 926 | 961 | 3890 |  | c1cc(-c2cn3ccccc3n2)cc(-c2nc3ccccc3[nH]2)c1 |
| 5 |  | 2350 | 525 | 545 | 2420 |  | COc1ccc2[nH]c(-c3cc(C(=O)N[C@@H](C)c4ccccc4)cc(N(C)S(C)(=O)=O)c3)nc2c1 |
|  | 30 | 3220 | 25 | 26 | 3320 |  | COc1ccc2nc(-c3cccc(-c4cn5ccccc5n4)c3)[nH]c2c1 |
|  |  | 2070 | 1040 | 1080 | 2130 |  | C[C@H](NC(=O)c1cc(-c2nc3ccccc3[nH]2)cc(N(C)S(C)(=O)=O)c1)c1ccccc1 |
|  |  | 3620 | 2390 | 2480 | 3720 |  | CC(C)(C)Nc1c(-c2ccc(-c3nc4ccc(F)cc4[nH]3)cc2)nc2ccccn12 |
|  | 179 | 2280 | 62 | 77 | 2350 |  | COc1cccc(-c2c[nH]c(-c3cc(C(=O)N[C@@H](C)c4ccccc4)cc(N(C)S(C)(=O)=O)c3)n2)c1 |
|  |  | 5510 | 5310 | 5510 | 5680 |  | CC(C)(C)Nc1c(-c2ccc(-c3nc4ccccc4[nH]3)cc2)nc2ccccn12 |
|  | 37 | 3570 | 17 | 18 | 3670 |  | Fc1ccc2nc(-c3cccc(-c4cn5ccc(F)cc5n4)c3)[nH]c2c1 [listing 2 of 2 here] |
|  |  |  |  |  |  | 10000 | Cl.Fc1ccc2nc(-c3cccc(-c4cn5ccc(F)cc5n4)c3)[nH]c2c1 |
|  |  | 3670 | 495 | 514 | 3780 |  | CC(C)(C)Nc1c(-c2cccc(-c3nc4ccccc4[nH]3)c2)nc2ccccn12 |
|  | 120 | 3080 | 34 | 35 | 3170 |  | Fc1ccc2nc(-c3cccc(-c4cn5ccccc5n4)c3)[nH]c2c1 |
| 5 | 230 | 2070 | 758 | 786 | 2130 |  | C[C@H](NC(=O)c1cc(-c2nc3cc(F)ccc3[nH]2)cc(N(C)S(C)(=O)=O)c1)c1ccccc1 |
|  | 450 | 1730 | 304 | 315 | 1790 |  | C[C@H](NC(=O)c1cc(-c2nc(-c3ccccc3)c[nH]2)cc(N(C)S(C)(=O)=O)c1)c1ccccc1 |
|  |  | 1820 | 180 | 187 | 1870 |  | C[C@H](NC(=O)c1cc(-c2ncc(-c3cccc(F)c3)[nH]2)cc(N(C)S(C)(=O)=O)c1)c1ccccc1 |
| 23 | 310 | 4000 | 253 | 178 | 4120 |  | COc1ccc2nc(-c3cccc(-c4nc5ccccn5c4NC(C)(C)C)c3)[nH]c2c1 |
